From the EternaBench riboswitch data

System: MS2 coat protein
Assay: apparent Kd, MS2 coat protein; higher = weaker binding; RNA-MaP array; FMN 200 µM where present
Outline: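 The titrant was SNAP-549-labelled MS2 coat protein, run from 0.7 or 1.5 nM in doubling steps to 3 µM. It was applied to designs transcribed by stalled E. coli RNA polymerase on Illumina sequencing-chip clusters, without ligand first and then with constant ligand, in 100 mM Tris-HCl pH 7.5, 80 mM KCl, 4 mM MgCl2, BSA, DTT, yeast tRNA and Tween-20. The apparent Kd is the median of filtered per-cluster binding-curve fits, with green signal normalised to red-channel RNA signal and control-cluster median Fmax.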

[1] = designed as: OFF switch for flavin mononucleotide, no ligand
[2] = ligand present: flavin mononucleotide, designed as: OFF switch for flavin mononucleotide
[3] = designed as: ON switch for flavin mononucleotide, no ligand
[4] = ligand present: flavin mononucleotide, designed as: ON switch for flavin mononucleotide

| Sequence | apparent Kd [1] [nM] | apparent Kd [2] [nM] | apparent Kd [3] [nM] | apparent Kd [4] [nM] |
| --- | --- | --- | --- | --- |
| GUCAGCUCGUCAGGAUAUACGUCACUGCGUCAGCAGUGUGGUAAGAUCACAUGAGGAUCACCCAUGUAGAAGGGACGAGCUGAU | 14.1 | 291 | – | – |
| AAAUAACUAGGAUAUCGAGGCACAGACAUGAGGAUCACCCAUGUGUGGUCUUCGUGCUUACGAGAAGGAGUACGGC | 672 | 274 | – | – |
| CCAGGCUUCGAGAAGGACAUGAGGAUCACCCAUGUGCGUGUGAAGCAGCCGUGAGGCUGCAUCAUGUAGGAUAUCGGAGUCUGG | 71.9 | 499 | – | – |
| UGUUGUAUUACAGGAUAUCUAUUAUUUUUAUAUAGAGAAGGGUAUUCACAUGAGGAUCACCCAUGUAUAUACGAGGAAGUUGUG | – | – | 37.2 | 40.8 |
| UUUCCCUGUGUGAGGAUAUACUUGUUUGGGUUUUUGUAGAAGGCACAUGAGGAUCACCCAUGUACUCUGUCGUG | 23.3 | 55.8 | – | – |
| GUAGAGUAGUGAGGAUAUACGAGAACGAUAGUUCGGCGAUCCAUUAAUACAUGAGGAUCACCCAUGUAGAAGGCACUUCUCUAC | 7.11 | 90.4 | – | – |
| AUUAUGACCGAGUUAUACUUCUAAACAUGAGGAUCACCCAUGUAGGAUAUCAGCACGAUAAGUGCUGAGAAGGACAUCUCGGUC | 13.7 | 14.6 | – | – |
| UGUGCGUAUGUGAGGAUAUGCUGGUCCUUGGAUCGGCAGAAGGCACAUGAGGAUCACCCAUGUGGUGUCGUUCA | 264 | 27.2 | – | – |
| UUUAUUUAGGCAGGAUAUACAUGUAUAUAUAUUUCUUUAUAUCUUAUUACAUGAGGAUCACCCAUGUAGAAGGGCCUUCUUAUA | 26.7 | 30.6 | – | – |
| GUCGUGUGAGGAUAUCUGAUGUCUAACUUCGGUUAGACAUCAGAGAAGGCACAUGAGGAUCACCCAUGUCCGAC | 195 | 298 | – | – |
| UAAGAGUGAGGAUAUACGUCGCUGGACCGGAUGGACGCAUGACAUGAGGAUCACCCAUGUAGAAGGCACAAAAC | 20.2 | 25.5 | – | – |
| GGAUGAGCAAUAGGAUAUGCUGGGAUUGAAUGGGUAGAAGGAUUUCUAGUGGGAAAGACAUGAGGAUCACCCAUGUCGCGGACC | – | – | 25.2 | 26.6 |
| AAAAUACAUGAGGAUCACCCAUGUGAGUCGAACGCAGGAUAUCGCCGUUGAAAAGGGCGGCGAGAAGGGUGCCGAA | – | – | 62.5 | 46.8 |
| UUCGGACUAUCAGGAUAUGGUGUAGCCUAGUAAAGGACAUGAGGAUCACCCAUGUACCAUUGGUACCAGAAGGGAUGAUCCUAC | – | – | 29.9 | 24.9 |
| GUCUCGAUGUAGAAGGCCGCGUCCGGCUCACGCGGAGGAUAUACAUGAGGAUCACCCAUGUGUCUGUGGCUAAUAUGGUACGGA | 41.8 | 234 | – | – |
| GUAGGCGACCAGAAGGGUGACAUGAGGAUCACCCAUGUAGAUGUGUUCCCGCUUGGGAGCCGUCCACAGGAUAUGGUUGCUUAG | – | – | 66.5 | 42.5 |
| GCCAUCGCAUGAGGAUAUGCUCCGGUUUCCGGAGCAGAAGGCGUGUCAUAAGACAUGAGGAUCACCCAUGUAGUUAAGAUGGCA | – | – | 246 | 10.6 |
| CUUUCGUUAGCAGGAUAUGGACAGGCCUGUCCGUCUUGAGUCUGUAACAUGAGGAUCACCCAUGUCCAGAAGGGCUCGAAGGGA | 8.04 | 15 | – | – |
| AAACACGGACAUGAGGAUCACCCAUGUGGCGAUAGCCUUGGGAGAAGGUAUAAAUAAAAUAAUAAUUAGGAUAUUCAUACCGUG | – | – | 275 | 108 |
| GUCGUGUGAGGAUAUGCACGAGUGACAGGGAGGCUGUCACAGCAGAAGGUACAUGAGGAUCACCCAUGUGAAAU | 29.1 | 24.2 | – | – |
| UUUGCAUUCCGAGGAUAUUCAUAUAAUAAAUAAACAUGAGGAUCACCCAUGUGGCGAAAGCCUAGGGAGAAGGCGGUAUGCUUU | – | – | 155 | 26.8 |
| AACCAUGAGCGAGGAUAUCACCCUACGGAGUGGUGAGAAGGCGCAACAUGAGGAUCACCCAUGUACAAAUGCGGGACCCUUUUC | 31 | 92.6 | – | – |
| CCGUUGGGCUAGAAGGCUCCGGGAGGACCGCGGAGAGGAUAUAGCACAUGAGGAUCACCCAUGUGGUAUGACCUUAUGUAUUCA | 33.6 | 65.1 | – | – |
| AGUAGAUCAGGAUAUACAUAAAUGAUAAUUAUGUAACUUCAACAUGAGGAUCACCCAUGUAGAAGGGAUCUACA | 16.3 | 15 | – | – |
| AAAUAAGUUGCAGGAUAUUAUUUUUAAUAAAUAUAAGAAGGGCAACAAACCUCACAUGAGGAUCACCCAUGUACCCAUGCAUCU | 97.8 | 38.4 | – | – |
| GAUUGAGAGCAGGAUAUCUUAGAAAUGUAUUAAAGAGAAGGGCUCACAUGAGGAUCACCCAUGUGGUCCUAGAU | 20.2 | 175 | – | – |
| GACAAUCUAUCUGAGGAUAUCAUGAAAAAAACAUGAGGAUCACCCAUGUGCAGGAAAACUGCAUAUGAGAAGGCAGAUAGAUUGC | – | – | 678 | 27.4 |
| AUCAGCUCGUCAGGAUAUACGUCACGGCGUCAGCAGUGUGGUAAGAUCACAUGAGGAUCACCCAUGUAGAAGGGACGAGCUGAU | 19.5 | 226 | – | – |

| Sequence | apparent Kd [1] [nM] | apparent Kd [2] [nM] | apparent Kd [3] [nM] | apparent Kd [4] [nM] |
| --- | --- | --- | --- | --- |
| UUUUUGUCAGGAUAUGACUAGAUGCACGUUAGUGUGUUUACUUAGAAGGGACAUGAGGAUCACCCAUGUAUUCC | 28.9 | 24.1 | – | – |
| GAUUCACAUGAGGAUCACCCAUGUCGUAAUAUGGGAGGAUAUACGUGGACCGUAGUCCGCGUAGAAGGCCUAAUUG | – | – | 172 | 36.6 |
| GGAAAUCAUGUAGGAUAUGCAUGGCGAAGCUACGCAGAAGGACAUGAGGAUCACCCAUGUUAUAGCGUCCGAGAAAGGAUGCAC | 38.8 | 162 | – | – |
| ACAUGAGGAUCACCCAUGUGAACAUAGGAUAUUGGUGAUCAGGCAUGUUAUACAGGAUAUGUCUGCGAGAAGGGUGCACGUUGC | – | – | 524 | 412 |
| ACCCAGUUUUGCACUACAUGAGGAUCACCCAUGUGAGCGAGCAGAAGGACGAUGGGUGGAAAAUCGUAGGAUAUGCACUGGGUA | – | – | 47.2 | 12.6 |
| CGAACUCCGUAGAAGGGUGACAUGAGGAUCACCCAUGUGCGAGCGGAGGGAGUCAGCGGCUCGCCACAGGAUAUACGGAGCACG | – | – | 49.4 | 107 |
| AUAAAACAUGAGGAUCACCCAUGUCAGUUAUCAUGAGGAUAUCCGCCGACCCGGGCGUAAGGAGAAGGCAUAUAAU | – | – | 39.3 | 20.1 |
| GCUGUCGCAUGAGGAUAUGGUCAGCUUUGCUGACCAGAAGGCAUGUCAAUAGACAUGAGGAUCACCCAUGUAGUUAAGACAGCA | – | – | 717 | 49.2 |
| UUUUAGUCAGGAUAUACAUGAGGAUCACCCAUGUAAAAUUUUAGUUUAAUUUGAAUGUGUAGAAGGGACAUUUU | 24.7 | 22.9 | – | – |
| GUAUUUUUACAGAAGGUGUAUUACAUGAGGAUCACCCAUGUUUUAUGGAAUAAAGAUUUUAUUUACAAGGAUAUGUACUAUUUU | – | – | 31.7 | 20.6 |
| AUGGACGUCGUAGGAUAUGUAGGAUUCUCCUACAUGAGGAUCACCCAUGUUGACAUGGAGGACGGACAGAAGGACGGUGUCCAU | – | – | 13.2 | 5.31 |
| UACAAUCUAUCUGAGGAUAUCAUGCAUUACACAUGAGGAUCACCCAUGUGCAGGAAAACUGCAUAUGAGAAGGCAGAUAGAUUGU | – | – | 561 | 23.8 |
| GCUGACGAUGUAGGAUAUCUCGACGAUAAGUCGAGAGAAGGACAUGAGGAUCACCCAUGUAAAAUCCCGUCAGCGAGGAAACUC | 16.4 | 23.1 | – | – |
| GUCUGGUUAGGAUAUACAGUGUCCACGAGUUAGUUGCCCUAACAUGAGGAUCACCCAUGUAGAAGGAGCGAGAA | 22.2 | 22.6 | – | – |
| CCCUAGGUAGGAUAUACUUGGGCUCGGCUGAUGUGCUUAAAACAUGAGGAUCACCCAUGUAGAAGGACUAAGGC | 15.3 | 12.9 | – | – |
| UUCAGGGAUCAAGGAUAUCUAUAUUCAUGAGGACAUGAGGAUCACCCAUGUUGAUUACCCAUGAGGGAGAAGGUGAACAUGAGG | – | – | 44.2 | 18.7 |
| UAAAAGACUAGCUUUGGUAAGAUCACAUGAGGAUCACCCAUGUAGGAUAUGAGCAGAAAAUCUGCUCAGAAGGACAUGCUAGUC | 16.2 | 156 | – | – |
| GCGUUGUACGAGAAGGCCAAUACAUGAGGAUCACCCAUGUUAAGUUGUUUUGGAGGAUAUCGAUCACAUUCAAUAAUGCAACGC | 6.71 | 5.77 | – | – |
| UGAACUUCAGAGAAGGUCGAACGGCAACGGUUCGAAGGAUAUCUGGAAACAUGAGGAUCACCCAUGUAACCGGGUGGAUGUCCU | 58.9 | 291 | – | – |
| UACAUGUAAGGAUAUGUAAAAUCAAAACAAGAACGAUAAAGACAGAAGGUACAUGAGGAUCACCCAUGUGUCCC | 20.5 | 21.4 | – | – |
| AUGGACGUCGUAGGAUAUGUAGGAUUCUCGUACAUGAGGAUCACCCAUGUUGACGUCGAGGACGGACAGAAGGGCGGUGUCCAU | – | – | 42.3 | 8.01 |
| GUAGUGUAGUGAGGAUAUACGAGAUCGAUAGAUCGGCGAUCCAAUAAUACAUGAGGAUCACCCAUGUAGAAGGCACUUCACUAC | 7.26 | 98.8 | – | – |
| GAGUGAUUAGGAUAUACAUGAGGAUCACCCAUGUGCUUCAGCUAGGAGACUAGCAUUGGUAGAAGGAAUUACUC | 16.3 | 57.1 | – | – |
| UUAUACGUUGAGGAUAUGUUAUUUAGUAUAGUUACAGAAGGCGAUACAUGAGGAUCACCCAUGUUUAUGGGCAU | 196 | 153 | – | – |
| AGGAAGUGAGGAUAUGCAGUCGCUAGUAGACGCUAGCACUUGUAGAAGGCACAUGAGGAUCACCCAUGUUUAAA | 31.3 | 36.3 | – | – |
| GUCAGCUCGUGAGGAUAUACAACACUGCUUCGGUAGUGUAUUAAGAUCACAUGAGGAUCACCCAUGUAGAAGGCACGAGCUGAU | 15.1 | 268 | – | – |
| UCGCCUUAGUAAGGAUAUCACAUGAGGAUCACCCAUGUGGGCGUGACACGGUGAGAAGGUACGCGGCGAAGGUGCCAAGGCAUC | 387 | 44 | – | – |
